# What was measured:
# [1] = system: earthworm; conditions: survival; ref National Registration Authority for Agricultural and Veterinary Chemicals (2001); cited from earlier work
# [2] = format: physicochemical; conditions: E. andrei test soil, nominal 10 thiamethoxam, t=56 days
# Summary of the method: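 Soil (5 g) sampled from replicate jar 4 on days 0, 28 and/or 56 and stored at –20 °C. Extracted by QuEChERS and analysed by reverse-phase LC–MS/MS at an external lab; detection limit 0.01 mg a.s./kg dry soil. Soils were also screened for the parent's conversion product. DT50 derived as ln(2)/k from first-order decay without lag.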
# [3] = octanol/water partition coefficient at pH 7, 20 °C; ref University of Hertfordshire 2018; cited from earlier work
# [4] = system: Eisenia andrei; assay: Earthworm reproduction test; format: in vivo
# Summary of the method: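 Clitellate 2-mo synchronized worms acclimatized 24 h in clean soil, washed and weighed. Ten per ~600 g spiked LUFA 2.2 soil (nominal 0.04–10.0 mg a.s./kg dry soil, pure or formulation), 4 replicates, horse manure as food, 20 ± 2 °C, 75% RH. Survival and weight change read on day 28. Juveniles extracted on day 56 in a 60 °C water bath. Log-logistic LC50/EC50 fitted on nominal concentrations.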
# [5] = system: Folsomia candida; assay: Collembolan reproduction test; format: in vivo; conditions: F. candida; for Times more toxic to survival than its commercial formulation: pure compound vs formulation (LC50)
# Summary of the method: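 LUFA 2.2 soil spiked with aqueous pure compound or commercial formulation to 50% WHC; nominal control and 0.04–10.0 mg a.s./kg dry soil. Ten 10–12-d-old synchronized juveniles per 30 g soil, 5 replicates, weekly yeast and water top-up. Held 28 d at 20 ± 2 °C, 75% RH. Animals counted by flotation and image analysis. Log-logistic LC50/EC50 fitted on nominal concentrations.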
# [6] = system: E. fetida; conditions: cited from earlier work
smiles,measurement,setting,value
"CN1COCN(Cc2cnc(Cl)s2)/C1=N\[N+](=O)[O-] [Thiamethoxam, thiamethoxam]","LC50, acute toxicity tests (14 d)",[1],> 1000 mg a.s./kg dry soil
same,Concentration of clothianidin measured (conversion product of thiamethoxam),[2],0.09 mg a.s./kg dry soil
same,Log K OW,[3],–0.13
same,Toxicity to E. andrei at the concentrations tested (in words),"[4]; highest concentration tested 10 mg a.s./kg dry soil, survival and reproduction",no toxicity
"O=[N+]([O-])NC1=NCCN1Cc1ccc(Cl)nc1 [Imidacloprid, imidacloprid]",Times more toxic to reproduction than its commercial formulation,[5]; pure compound vs formulation (EC50),4
"CN/C(=N\[N+](=O)[O-])NCc1cnc(Cl)s1 [Clothianidin, clothianidin]",Log K OW,[3],0.95
same,Times more toxic than thiacloprid,[5]; LC50 comparison,approximately 100
"N#C/N=C1\SCCN1Cc1ccc(Cl)nc1 [Thiacloprid, thiacloprid]",Times more toxic to reproduction than to survival,[5],approximately 3
same,LC50,[6]; ref Feng et al. (2015),8.43 mg/kg
"C/C(=N\C#N)N(C)Cc1ccc(Cl)nc1 [Acetamiprid, acetamiprid]",Log K OW,[3],0.8
same,Times more toxic to the survival of the earthworms compared with thiacloprid,"[4]; E. andrei, LC50 comparison",10
same,Times more toxic to survival than its commercial formulation,[5],3
same,Times more toxic to survival than its commercial formulation,[5]; listed as acetamiprid,4
same,EC50s,"[6]; ref Wang et al. (2012), Ge et al. (2018), Wang et al. (2015)",approximately 0.30 mg a.s/kg dry soil
